Data set [1] has as its system U2OS. In words: Induction of intracellular ROS accumulation in human U2OS/DX30 cells at 5 uM incubated for 24 hrs by DCFDA-AM probe-based fluorimetrical analysis relative to control. The class given is functional, cell-based. In outline: (§1)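 After 24 h at 5 μM, 1×10^6 cells in 0.5 mL PBS were loaded with 5 μM DCFDA-AM for 30 min at 37 °C, spun and resuspended. Fluorescence read at ex 492/em 517 nm, expressed as nmol ROS/mg cell protein. Duplicate, n = 3, mean ± SD.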

The subject of data set [2] is H9c2. In words: Cytotoxicity in rat H9c2 cells at 5 uM incubated for 24 hrs by LDH release-based spectrofluorimetrical analysis relative to control. The class given is cell-based. As to conditions: h9c2, 24 h. The gist of the method: (§2)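 Cells exposed 24 h to 5 μM drug in DMEM with 10% FBS at 37 °C, 5% CO2. Medium spun 12,000 × g 5 min. Cells sonicated in 82.3 mM triethanolamine phosphate-HCl pH 7.6. LDH in medium and lysate followed 6 min at 340 nm. Extracellular LDH reported as % of total dish activity, duplicate, n = 3, mean ± SD.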
For orientation: Release of lactate dehydrogenase indicates damage to the cell membrane.

The subject of data set [3] is H9c2. Briefly: Cytotoxicity in rat H9c2 cells assessed as intracellular ROS accumulation at 5 uM incubated for 24 hrs by DCFDA-AM probe-based fluorimetrical analysis relative to control. Type of data set: cell-based. The settings on record: h9c2, 24 h. The gist of the method: as §1
Data set [4] deals with H9c2. Briefly: Cytotoxicity in rat H9c2 cells assessed as reduction in ROS level at 5 uM incubated for 24 hrs in presence of NAC by DCFDA-AM probe-based fluorimetrical analysis. The settings on record: h9c2, 24 h. The class given is cell-based.
The test system of data set [5] is H9c2. In words: Cytotoxicity in rat H9c2 cells at 5 uM incubated for 24 hrs in presence of NAC by LDH release-based spectrofluorimetrical analysis relative to control. The class given is cell-based. The settings on record: h9c2, 24 h.
Data set [6] in a line: Drug uptake in human U2OS/DX100 cells at 5 uM incubated for 24 hrs by fluorimetrical analysis. Type of data set: ADME, cell-based. In outline: (§3)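 Intracellular drug measured after 24 h exposure to 5 μM. Cell lysates read fluorimetrically at ex 475/em 553 nm with cell-free blank subtracted. Converted by calibration curve to nmol drug/mg cell protein. Duplicate, n = 3, mean ± SD.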

The test system of data set [7] is U2OS. Briefly: Induction of intracellular ROS accumulation in human U2OS/DX580 cells at 5 uM incubated for 24 hrs by DCFDA-AM probe-based fluorimetrical analysis relative to control. Type of data set: functional, cell-based. In outline: as §1
The nature of data set [8]: Drug uptake in human U2OS/DX30 cells at 5 uM incubated for 24 hrs by fluorimetrical analysis. The class given is ADME, cell-based. In outline: as §3
For data set [9], the target named is DNA topoisomerase 2-alpha (Homo sapiens) (UniProt P11388). Briefly: Inhibition of human topoisomerase 2-mediated DNA cleavage at 5 uM using supercoiled pHOT1 plasmid as substrate by agarose gel electrophoresis.
Data set [10] has as its system U2OS. Briefly: Activity at PgP in human […] cells assessed as Vmax measured per mg of protein incubated for 20 mins by fluorimetrical analysis. The class given is cell-based. The gist of the method:
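U-2OS/DX580 cells exposed 20 min to 0-50 μM drug, washed, intracellular doxorubicin read fluorimetrically; parallel dishes left a further 10 min at 37 °C before reading. Efflux rate (difference, nmol extruded/min/mg cell protein) plotted against initial concentration; Vmax and Km fitted. Means ± SD, n = 3.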

In data set [11] the test system is H9c2. In words: Cytotoxicity in rat H9c2 cells […] at 5 uM incubated for 24 hrs in presence of dexrazoxane by LDH release-based spectrofluorimetrical analysis relative to control. The class given is cell-based. As to conditions: h9c2, 24 h.
Data set [12] has as its system H9c2. In words: Cytotoxicity in rat H9c2 cells assessed as intracellular ROS accumulation at 5 uM incubated for 24 hrs in presence of hydroxocobalamin by DCFDA-AM probe-based fluorimetrical analysis relative to control. The settings on record: h9c2, 24 h. The class given is cell-based. In outline:
(§4)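 H9c2 cells held 24 h with 5 μM drug plus 100 μM hydroxocobalamin, then loaded with 5 μM DCFDA-AM for 30 min at 37 °C. Fluorescence read at 492/517 nm, expressed as nmol ROS/mg protein. Duplicate, n = 3.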

For data set [13], the system named is U2OS. Briefly: Induction of intracellular ROS accumulation in human U2OS/DX100 cells at 5 uM incubated for 24 hrs by DCFDA-AM probe-based fluorimetrical analysis relative to control. The class given is functional, cell-based. The gist of the method: as §1
Data set [14] concerns U2OS. In words: Cytotoxicity in human U2OS/DX30 cells at 5 uM incubated for 24 hrs by LDH release-based spectrofluorimetrical analysis. Type of data set: functional, cell-based. The gist of the method:
as §2

Data set [15] relates to U2OS. In words: Cytotoxicity in human U2OS/DX580 cells at 5 uM incubated for 24 hrs by LDH release-based spectrofluorimetrical analysis. Type of data set: functional, cell-based. The gist of the method:
as §2

The test system of data set [16] is H9c2. In words: Drug uptake in rat H9c2 cells at 5 uM incubated for 24 hrs by fluorimetrical analysis. The class given is ADME, cell-based. The settings on record: h9c2, 24 h. In outline: as §3
Data set [17] is described as follows: Drug uptake in human U2OS/DX580 cells at 5 uM incubated for 24 hrs by fluorimetrical analysis. The class given is ADME, cell-based. The gist of the method: as §3
Data set [18] relates to U2OS. Briefly: Cytotoxicity in human U2OS/DX100 cells at 5 uM incubated for 24 hrs by LDH release-based spectrofluorimetrical analysis. The class given is functional, cell-based. The gist of the method:
as §2

In data set [19] the test system is U2OS. Briefly: Induction of intracellular ROS accumulation in human U2OS cells at 5 uM incubated for 24 hrs by DCFDA-AM probe-based fluorimetrical analysis relative to control. The class given is functional, cell-based. The gist of the method:
as §1

In data set [20] the test system is U2OS. Briefly: Reduction of doxorubicin-mediated ROS accumulation in human U2OS/DX30 cells at 5 uM incubated for 24 hrs by DCFDA-AM probe-based fluorimetrical analysis relative to control. Type of data set: functional, cell-based.
The test system of data set [21] is H9c2. Briefly: Reduction of doxorubicin-mediated cytotoxicity in rat H9c2 cells at 5 uM incubated for 24 hrs by LDH release-based spectrofluorimetrical analysis relative to control. Type of data set: functional, cell-based.
Data set [22] concerns U2OS. Briefly: Reduction of doxorubicin-mediated cytotoxicity in human U2OS cells at 5 uM incubated for 24 hrs by DCFDA-AM probe-based fluorimetrical analysis relative to control. Type of data set: functional, cell-based.
The test system of data set [23] is U2OS. Briefly: Reduction of doxorubicin-mediated ROS accumulation in human U2OS/DX580 cells at 5 uM incubated for 24 hrs by DCFDA-AM probe-based fluorimetrical analysis relative to control. The class given is functional, cell-based.
Data set [24] relates to U2OS. Briefly: Increase in doxorubicin-mediated cytotoxicity in human U2OS/DX30 cells at 5 uM incubated for 24 hrs by LDH release-based spectrofluorimetrical analysis relative to control. Type of data set: functional, cell-based. In outline: as §2
Data set [25] concerns H9c2. In words: Cytotoxicity in rat H9c2 cells at 5 uM incubated for 24 hrs in presence of hydroxocobalamin by LDH release-based spectrofluorimetrical analysis relative to control. The settings on record: h9c2, 24 h. Type of data set: cell-based. In outline:
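H9c2 cardiomyocytes given 5 μM drug for 24 h with 100 μM hydroxocobalamin as H2S scavenger. LDH measured at 340 nm over 6 min in medium and lysate. Extracellular activity taken as % of total, duplicate, n = 3.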

The test system of data set [26] is U2OS. In words: Increase in doxorubicin-mediated cytotoxicity in human U2OS/DX100 cells at 5 uM incubated for 24 hrs by LDH release-based spectrofluorimetrical analysis relative to control. The class given is functional, cell-based. In outline: as §2
The subject of data set [27] is U2OS. Briefly: Effect on doxorubicin-mediated cytotoxicity in human U2OS/DX580 cells at 5 uM incubated for 24 hrs LDH release-based spectrofluorimetrical analysis relative to control. The class given is functional, cell-based. The gist of the method: as §2
The test system of data set [28] is H9c2. In words: Effect on doxorubicin accumulation in rat H9c2 cells at 5 uM incubated for 24 hrs by fluorimetrical analysis. Type of data set: functional, cell-based.
For data set [29], the system named is H9c2. Briefly: Cytotoxicity in rat H9c2 cells assessed as reduction in basal ROS level at 5 uM incubated for 24 hrs in presence of hydroxocobalamin by DCFDA-AM probe-based fluorimetrical analysis. Type of data set: cell-based. As to conditions: h9c2, 24 h. The gist of the method:
as §4

For data set [30], the system named is U2OS. In words: Increase in doxorubicin accumulation in human U2OS/DX30 cells at 5 uM incubated for 24 hrs by fluorimetrical analysis. The class given is functional, cell-based.
Data set [31] has as its system U2OS. In words: Reduction of doxorubicin-mediated ROS accumulation in human U2OS/DX100 cells at 5 uM incubated for 24 hrs by DCFDA-AM probe-based fluorimetrical analysis relative to control. The class given is functional, cell-based.
The test system of data set [32] is U2OS. Briefly: Activity at PgP in human U2OS/[…] cells assessed as Vmax for doxorubicin measured per mg of protein incubated for 20 mins by fluorimetrical analysis (reference value: […] +/- […] nmol/min). The class given is cell-based.
Data set [33] concerns U2OS. Briefly: Effect on doxorubicin accumulation in human U2OS/DX580 cells at 5 uM incubated for 24 hrs by fluorimetrical analysis. The class given is functional, cell-based.
For data set [34], the system named is H9c2. In words: Cytotoxicity in rat H9c2 cells assessed as reduction in basal ROS level at 5 uM incubated for 24 hrs by DCFDA-AM probe-based fluorimetrical analysis. The class given is cell-based. The settings on record: h9c2, 24 h. The gist of the method: as §1
The subject of data set [35] is H9c2. In words: Cytotoxicity in rat H9c2 cells at 5 uM coincubated with doxorubicin for 24 hrs in presence of hydroxocobalamin by LDH release-based spectrofluorimetrical analysis relative to control. As to conditions: h9c2, 24 h. Type of data set: cell-based.
The subject of data set [36] is U2OS. Briefly: Increase in doxorubicin accumulation in human U2OS/DX100 cells at 5 uM incubated for 24 hrs by fluorimetrical analysis. Type of data set: functional, cell-based.

Calls of active or inactive are those of the source. The rule behind the calls is not given here.

Chain of DNA topoisomerase 2-alpha (Homo sapiens) (P11388 whole entry): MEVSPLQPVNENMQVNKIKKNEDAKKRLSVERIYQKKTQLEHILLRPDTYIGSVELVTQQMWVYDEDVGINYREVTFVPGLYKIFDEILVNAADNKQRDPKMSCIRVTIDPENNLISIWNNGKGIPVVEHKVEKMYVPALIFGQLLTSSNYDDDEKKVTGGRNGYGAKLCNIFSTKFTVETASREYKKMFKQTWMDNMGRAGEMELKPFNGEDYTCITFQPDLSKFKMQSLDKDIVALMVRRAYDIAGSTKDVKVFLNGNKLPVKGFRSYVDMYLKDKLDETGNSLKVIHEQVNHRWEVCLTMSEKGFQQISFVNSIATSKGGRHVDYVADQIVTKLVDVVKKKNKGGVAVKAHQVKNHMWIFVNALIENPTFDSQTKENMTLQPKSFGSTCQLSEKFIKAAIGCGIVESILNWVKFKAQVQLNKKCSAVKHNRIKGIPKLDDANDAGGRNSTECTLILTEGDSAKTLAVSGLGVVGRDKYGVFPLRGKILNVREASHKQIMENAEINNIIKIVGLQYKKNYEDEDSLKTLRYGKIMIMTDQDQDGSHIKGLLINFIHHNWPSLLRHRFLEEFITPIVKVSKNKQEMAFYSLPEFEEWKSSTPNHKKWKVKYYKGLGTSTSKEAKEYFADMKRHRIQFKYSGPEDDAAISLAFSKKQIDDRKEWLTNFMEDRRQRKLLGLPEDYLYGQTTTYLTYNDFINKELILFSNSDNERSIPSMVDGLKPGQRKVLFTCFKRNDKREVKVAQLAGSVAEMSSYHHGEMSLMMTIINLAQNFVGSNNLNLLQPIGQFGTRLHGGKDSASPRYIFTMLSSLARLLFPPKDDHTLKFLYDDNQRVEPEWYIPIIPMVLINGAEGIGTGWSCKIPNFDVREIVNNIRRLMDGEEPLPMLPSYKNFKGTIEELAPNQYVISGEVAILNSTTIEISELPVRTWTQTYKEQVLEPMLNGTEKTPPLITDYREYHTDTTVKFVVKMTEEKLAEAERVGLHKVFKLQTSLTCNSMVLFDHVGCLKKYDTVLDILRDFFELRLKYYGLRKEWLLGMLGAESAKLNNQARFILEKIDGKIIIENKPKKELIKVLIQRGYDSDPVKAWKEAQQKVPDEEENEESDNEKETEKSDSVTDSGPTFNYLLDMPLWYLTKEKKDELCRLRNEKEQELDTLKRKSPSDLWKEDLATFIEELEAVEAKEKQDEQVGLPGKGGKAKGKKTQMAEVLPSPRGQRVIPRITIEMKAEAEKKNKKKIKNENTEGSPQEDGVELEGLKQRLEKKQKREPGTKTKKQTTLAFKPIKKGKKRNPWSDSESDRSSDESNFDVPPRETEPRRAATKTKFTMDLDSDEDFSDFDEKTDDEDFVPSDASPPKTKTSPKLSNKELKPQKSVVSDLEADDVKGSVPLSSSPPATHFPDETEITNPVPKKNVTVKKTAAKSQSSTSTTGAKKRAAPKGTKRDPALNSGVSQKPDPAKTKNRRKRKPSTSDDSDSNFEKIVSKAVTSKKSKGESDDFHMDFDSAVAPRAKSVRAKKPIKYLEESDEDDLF

The term Vmax denotes the top rate of the reaction or transport when substrate is in excess. Regarding `COc1cccc2c1C(=O)c1c(O)c3c(c(O)c1C2=O)C[C@@](O)(C(=O)CO)C[C@@H]3O[C@H]1C[C@H](N)[C@H](O)[C@H](C)O1.Cl` [DOXORUBICIN HYDROCHLORIDE], the result in the data set on U2OS [1], with U2OS [7], with U2OS [13], in the data set on U2OS [14], in the data set with U2OS [15] and with U2OS [18] was inactive. Besides, the Activity result with H9c2 [2] is “Toxic”; with H9c2 [3], “Toxic”; with H9c2 [4], “Non-toxic”; with H9c2 [5], “Non-toxic”; with H9c2 [11] it was “Toxic”; with H9c2 [12] it was “Toxic”. The Drug uptake entry in data set [6] was “Not Active”; in [8], “Not Active”; in the data set on H9c2 [16] it was “Active”; in data set [17], “Not Active”. In data set [9], the inhibition entry was “inactive”. In addition, the Vmax with U2OS [10] turned out to be 24.1 nmol/min/mg. The outcome in the data set on U2OS [19] was Active.

As to `O=C(O)c1ccc(-c2ssc(=S)c2-c2ccccc2)cc1`, the result in the data set with U2OS [20], in the data set on H9c2 [21], with U2OS [22], in the data set on U2OS [23], in the data set with U2OS [24] and in the data set on U2OS [26] was Active. In addition, the result in the data set on U2OS [30], in the data set on U2OS [31] and with U2OS [36] was Active. Further, the Activity entry in the data set with H9c2 [2] is given as “Non-toxic”; in the data set with H9c2 [25], “Toxic”; in the data set on H9c2 [29], “Toxic”; in the data set with H9c2 [34], “Non-toxic”; with H9c2 [35] it was “Toxic”. For the same compound, the result in the data set with U2OS [27], in the data set with H9c2 [28] and in the data set with U2OS [33] was inactive. Also, the Vmax in the data set with U2OS [32] came out at 16 nmol/min/mg.
